{"source": "ChEMBL document CHEMBL1221297", "about": "“Design, synthesis, and in vitro antiprotozoal, antimycobacterial activities of N-{2-[(7-chloroquinolin-4-yl)amino]ethyl}ureas” (Bioorg Med Chem, 2010)", "key": {"Trypanosoma cruzi": {"system": "Trypanosoma cruzi", "assay": "Antimicrobial activity against epimastigotes form of Trypanosoma cruzi MHOM/MX/1994/Ninoa after 72 hrs", "assay_type": "functional, organism-based", "procedure,_shortened": "(§1)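 Parasites grown at 26 °C in Schneider's drosophila medium with 10% FBS and penicillin. 10,000 L. mexicana promastigotes or 20,000 T. cruzi epimastigotes per well, at 10, 5, 2.5 and 1.25 µg/mL. Untreated parasite cultures included. 72 h at 26 °C, then parasites counted directly in a Neubauer chamber. IC50 by probit analysis.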"}, "Giardia intestinalis": {"system": "Giardia intestinalis", "assay": "Antimicrobial activity against Giardia intestinalis IMSS:0696:1 after 48 hrs", "assay_type": "functional, organism-based", "settings": "Giardia duodenalis, IMSS:0696:1, 48 h", "procedure,_shortened": "(§2)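 Trophozoites (4 × 10⁴) exposed 48 h at 37 °C to increasing compound concentrations; DMSO-medium negative control. Then washed and subcultured 48 h in fresh drug-free medium before counting. IC50 by probit analysis; triplicate, repeated at least twice. Giardia grown in modified TYI-S-33 with 10% calf serum and bovine bile. Trichomonas and Entamoeba grown in TYI-S-33 with 10% bovine serum.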"}, "Entamoeba histolytica": {"system": "Entamoeba histolytica", "assay": "Antimicrobial activity against Entamoeba histolytica HM-1:IMSS after 48 hrs", "assay_type": "functional, organism-based", "procedure,_shortened": "as §2"}, "Trichomonas vaginalis": {"system": "Trichomonas vaginalis", "assay": "Antimicrobial activity against Trichomonas vaginalis GT3 after 48 hrs", "assay_type": "functional, organism-based", "settings": "GT3, 48 h", "procedure,_shortened": "as §2"}, "Leishmania mexicana": {"system": "Leishmania mexicana", "assay": "Antimicrobial activity against promastigotes form of Leishmania mexicana MHOM/MX/ISETGS after 72 hrs", "assay_type": "functional, organism-based", "procedure,_shortened": "as §1"}, "[1]": {"system": "Mycobacterium tuberculosis", "assay": "Antimicrobial activity against Mycobacterium tuberculosis H37Rv ATTC 27294 by microplate alamar blue assay", "assay_type": "functional, organism-based", "procedure,_shortened": "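Inoculum from a log-phase culture adjusted to McFarland 1, then diluted 1:50 in Middlebrook 7H9 broth to 6 × 10⁶ CFU/mL and prepared just before inoculation. Compounds tested from […]. Ethambutol served as positive internal standard. MIC read by Alamar Blue. Done in triplicate.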"}, "[2]": {"assay": "Selectivity index, ratio of CC50 for african green monkey Vero cells to IC50 for Giardia intestinalis IMSS:0696:1", "assay_type": "functional", "procedure,_shortened": "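SI computed as CC50 in VERO cells divided by IC50 against the parasite.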"}, "[3]": {"assay": "Cytotoxicity against african green monkey Vero cells after 72 hrs by MTT assay", "assay_type": "cell-based", "settings": "chlorocebus sabaeus", "procedure,_shortened": "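VERO cells (1.5 × 10⁴) grown in DMEM with 10% FBS at 37 °C, 5% CO₂. Seeded and grown 24–48 h, then treated at >80% confluence with 6.25–100 µg/mL (DMSO ≤0.05%) for 72 h. MTT added for 4 h at 37 °C. Formazan dissolved in acidified isopropanol and read at OD 540 nm. CC50 from triplicates.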"}}}
{"smiles": "COc1ccc(NC(=O)NCCNc2ccnc3cc(Cl)ccc23)cc1", "values": [{"measurement": "IC50", "setting": "Trypanosoma cruzi", "result": "> 50", "unit": "µM"}, {"measurement": "IC50", "setting": "Giardia intestinalis", "result": 0.595, "unit": "µM"}, {"measurement": "IC50", "setting": "Entamoeba histolytica", "result": 10.7, "unit": "µM"}, {"measurement": "IC50", "setting": "Trichomonas vaginalis", "result": 21.7, "unit": "µM"}, {"measurement": "IC50", "setting": "Leishmania mexicana", "result": "> 50", "unit": "µM"}, {"measurement": "IC50", "setting": "[1]", "result": 8, "unit": "µg/mL"}]}
{"smiles": "O=C(NCCNc1ccnc2cc(Cl)ccc12)NC1CCCCC1", "values": [{"measurement": "IC50", "setting": "Trypanosoma cruzi", "result": "> 50", "unit": "µM"}, {"measurement": "IC50", "setting": "Giardia intestinalis", "result": 1.65, "unit": "µM"}, {"measurement": "IC50", "setting": "Entamoeba histolytica", "result": 6.93, "unit": "µM"}, {"measurement": "IC50", "setting": "Trichomonas vaginalis", "result": 66.7, "unit": "µM"}, {"measurement": "IC50", "setting": "Leishmania mexicana", "result": "> 50", "unit": "µM"}, {"measurement": "IC50", "setting": "[1]", "result": 8, "unit": "µg/mL"}]}
{"smiles": "O=C(NCCNc1ccnc2cc(Cl)ccc12)Nc1ccccc1", "values": [{"measurement": "IC50", "setting": "Trypanosoma cruzi", "result": "> 50", "unit": "µM"}, {"measurement": "IC50", "setting": "Giardia intestinalis", "result": 1.17, "unit": "µM"}, {"measurement": "IC50", "setting": "Entamoeba histolytica", "result": 5.37, "unit": "µM"}, {"measurement": "IC50", "setting": "Trichomonas vaginalis", "result": 46, "unit": "µM"}, {"measurement": "IC50", "setting": "Leishmania mexicana", "result": "> 50", "unit": "µM"}, {"measurement": "IC50", "setting": "[1]", "result": 8, "unit": "µg/mL"}]}
{"smiles": "O=C(NCCNc1ccnc2cc(Cl)ccc12)Nc1ccc(Cl)cc1", "values": [{"measurement": "IC50", "setting": "Trypanosoma cruzi", "result": 50, "unit": "µM"}, {"measurement": "IC50", "setting": "Giardia intestinalis", "result": 0.267, "unit": "µM"}, {"measurement": "IC50", "setting": "Entamoeba histolytica", "result": 6.87, "unit": "µM"}, {"measurement": "IC50", "setting": "Trichomonas vaginalis", "result": 9.59, "unit": "µM"}, {"measurement": "IC50", "setting": "Leishmania mexicana", "result": 50, "unit": "µM"}, {"measurement": "IC50", "setting": "[1]", "result": 4, "unit": "µg/mL"}]}
{"smiles": "O=C(NCCNc1ccnc2cc(Cl)ccc12)Nc1ccc(F)cc1", "values": [{"measurement": "IC50", "setting": "Trypanosoma cruzi", "result": "> 50", "unit": "µM"}, {"measurement": "IC50", "setting": "Giardia intestinalis", "result": 0.927, "unit": "µM"}, {"measurement": "IC50", "setting": "Entamoeba histolytica", "result": 17.7, "unit": "µM"}, {"measurement": "IC50", "setting": "Trichomonas vaginalis", "result": 23.2, "unit": "µM"}, {"measurement": "IC50", "setting": "Leishmania mexicana", "result": "> 50", "unit": "µM"}, {"measurement": "IC50", "setting": "[1]", "result": 8, "unit": "µg/mL"}]}
{"smiles": "CCOc1ccc(NC(=O)NCCNc2ccnc3cc(Cl)ccc23)cc1", "values": [{"measurement": "IC50", "setting": "Trypanosoma cruzi", "result": 50, "unit": "µM"}, {"measurement": "IC50", "setting": "Giardia intestinalis", "result": 0.339, "unit": "µM"}, {"measurement": "IC50", "setting": "Entamoeba histolytica", "result": 5.93, "unit": "µM"}, {"measurement": "IC50", "setting": "Trichomonas vaginalis", "result": 30.1, "unit": "µM"}, {"measurement": "IC50", "setting": "Leishmania mexicana", "result": 50, "unit": "µM"}, {"measurement": "IC50", "setting": "[1]", "result": 8, "unit": "µg/mL"}]}
{"smiles": "CCCCOc1ccc(NC(=O)NCCNc2ccnc3cc(Cl)ccc23)cc1", "values": [{"measurement": "IC50", "setting": "Trypanosoma cruzi", "result": 50, "unit": "µM"}, {"measurement": "IC50", "setting": "Giardia intestinalis", "result": 0.008, "unit": "µM"}, {"measurement": "IC50", "setting": "Entamoeba histolytica", "result": 3.64, "unit": "µM"}, {"measurement": "IC50", "setting": "Trichomonas vaginalis", "result": 8.44, "unit": "µM"}, {"measurement": "Ratio CC50/IC50", "setting": "[2]", "result": 625}, {"measurement": "IC50", "setting": "Leishmania mexicana", "result": 9.9, "unit": "µM"}, {"measurement": "IC50", "setting": "[1]", "result": 2, "unit": "µg/mL"}, {"measurement": "CC50 at 72 h", "setting": "[3]", "result": 5, "unit": "µM"}]}
{"smiles": "O=C(NCCNc1ccnc2cc(Cl)ccc12)Nc1ccc([N+](=O)[O-])cc1", "values": [{"measurement": "IC50", "setting": "Trypanosoma cruzi", "result": 50, "unit": "µM"}, {"measurement": "IC50", "setting": "Giardia intestinalis", "result": 1.75, "unit": "µM"}, {"measurement": "IC50", "setting": "Entamoeba histolytica", "result": 10.6, "unit": "µM"}, {"measurement": "IC50", "setting": "Trichomonas vaginalis", "result": 12, "unit": "µM"}, {"measurement": "IC50", "setting": "Leishmania mexicana", "result": 50, "unit": "µM"}, {"measurement": "IC50", "setting": "[1]", "result": 8, "unit": "µg/mL"}]}
{"smiles": "NCCNc1ccnc2cc(Cl)ccc12", "values": [{"measurement": "IC50", "setting": "Trypanosoma cruzi", "result": "> 50", "unit": "µM"}, {"measurement": "IC50", "setting": "Giardia intestinalis", "result": 1.25, "unit": "µM"}, {"measurement": "IC50", "setting": "Entamoeba histolytica", "result": 14.6, "unit": "µM"}, {"measurement": "IC50", "setting": "Trichomonas vaginalis", "result": 23, "unit": "µM"}, {"measurement": "IC50", "setting": "Leishmania mexicana", "result": "> 50", "unit": "µM"}, {"measurement": "IC50", "setting": "[1]", "result": 8, "unit": "µg/mL"}]}
{"smiles": "O=C(Cn1ccnc1[N+](=O)[O-])NCc1ccccc1", "note": "[BENZNIDAZOLE]", "values": [{"measurement": "IC50", "setting": "Trypanosoma cruzi", "result": 34.4, "unit": "µM"}]}
{"smiles": "CCN(CC)CCCC(C)Nc1ccnc2cc(Cl)ccc12", "note": "(stereo unspecified) [CHLOROQUINE]", "values": [{"measurement": "IC50", "setting": "Trypanosoma cruzi", "result": "> 50", "unit": "µM"}, {"measurement": "IC50", "setting": "Giardia intestinalis", "result": 0.401, "unit": "µM"}, {"measurement": "IC50", "setting": "Entamoeba histolytica", "result": 9.58, "unit": "µM"}, {"measurement": "IC50", "setting": "Trichomonas vaginalis", "result": 30, "unit": "µM"}, {"measurement": "IC50", "setting": "Leishmania mexicana", "result": "> 50", "unit": "µM"}, {"measurement": "IC50", "setting": "[1]", "result": "> 8", "unit": "µg/mL"}]}
{"smiles": "CC[C@@H](CO)NCCN[C@@H](CC)CO", "note": "[ETHAMBUTOL]", "values": [{"measurement": "IC50", "setting": "[1]", "result": 4, "unit": "µg/mL"}]}
{"smiles": "N=C(N)c1ccc(OCCCCCOc2ccc(C(=N)N)cc2)cc1", "note": "[PENTAMIDINE]", "values": [{"measurement": "IC50", "setting": "Leishmania mexicana", "result": 13.3, "unit": "µM"}]}
{"smiles": "CC(C)CCOc1ccc(NC(=S)Nc2ccc(OCCC(C)C)cc2)cc1", "note": "[TIOCARLIDE]", "values": [{"measurement": "IC50", "setting": "[1]", "result": 4, "unit": "µg/mL"}]}
